One experiment has as its target T1, Thymidylate synthase (Lactobacillus casei, UniProt P00469).
T1 sequence (P00469 whole entry): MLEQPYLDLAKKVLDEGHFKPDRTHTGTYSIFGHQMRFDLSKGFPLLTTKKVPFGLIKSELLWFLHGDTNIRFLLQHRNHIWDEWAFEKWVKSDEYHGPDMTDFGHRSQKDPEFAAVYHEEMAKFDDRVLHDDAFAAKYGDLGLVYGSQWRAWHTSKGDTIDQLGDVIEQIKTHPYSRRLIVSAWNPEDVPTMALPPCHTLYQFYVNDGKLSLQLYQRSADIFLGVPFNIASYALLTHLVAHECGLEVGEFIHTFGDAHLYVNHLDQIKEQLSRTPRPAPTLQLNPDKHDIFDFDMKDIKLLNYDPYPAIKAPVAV
As to the kind of experiment: In vitro inhibitory concentration against Lactobacillus casei thymidylate synthetase. Details: species or system Lacticaseibacillus casei.

The test system of experiment [1] is Mus musculus. In words: In vivo activity (survivors) at optimal dose of 1 mg/kg, by intraperitoneal administration in BDF1 mice against L1210 leukemia cells; […] given as 5/22. The format is functional.
Experiment [2] deals with T2, Folylpolyglutamate synthase, mitochondrial (Mus musculus) (UniProt P48760).
T2 sequence (whole entry): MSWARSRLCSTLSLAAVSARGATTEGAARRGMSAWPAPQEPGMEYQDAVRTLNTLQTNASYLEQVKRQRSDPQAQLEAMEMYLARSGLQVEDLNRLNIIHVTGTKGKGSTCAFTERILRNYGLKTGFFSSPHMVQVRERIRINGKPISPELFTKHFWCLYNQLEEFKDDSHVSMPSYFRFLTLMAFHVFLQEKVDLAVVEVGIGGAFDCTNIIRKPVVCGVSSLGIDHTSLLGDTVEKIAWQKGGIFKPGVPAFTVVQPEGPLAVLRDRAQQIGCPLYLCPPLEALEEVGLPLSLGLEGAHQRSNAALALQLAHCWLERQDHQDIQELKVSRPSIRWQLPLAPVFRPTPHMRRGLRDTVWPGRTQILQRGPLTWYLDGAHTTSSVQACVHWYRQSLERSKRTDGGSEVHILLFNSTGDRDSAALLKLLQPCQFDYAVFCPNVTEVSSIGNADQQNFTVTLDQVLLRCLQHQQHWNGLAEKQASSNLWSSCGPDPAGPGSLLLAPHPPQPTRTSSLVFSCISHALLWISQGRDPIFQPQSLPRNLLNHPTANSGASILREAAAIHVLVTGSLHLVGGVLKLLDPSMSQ
As to the kind of experiment: Activity (relative Vmax) was evaluated in vitro by purified mouse liver folate polyglutamate synthetase (FPGS). An outline of the steps:
(§1)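 Full saturation curves used duplicate assays at each of six concentrations, usually spanning 0.2–3 apparent Km. Kinetic values were derived by the Cleland method. Each value is expressed as a proportion of the PteGlu value from saturation curves run in the same experiment.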

In experiment [3] the test system is L1210. In words: (§2) Inhibitory concentration against the growth of L1210 murine leukemia cells in tissue culture. It is filed as functional, cell-based. The conditions noted are these: Mus musculus.
Experiment [4] has as its target T2, Folylpolyglutamate synthase, mitochondrial (Mus musculus). As to the kind of experiment: Activity (relative Km ) was evaluated in vitro by purified mouse liver folate polyglutamate synthetase (FPGS). An outline of the steps: as §1
For experiment [5], the system named is Mus musculus. As to the kind of experiment: In vivo activity(%ILS) at optimal dose of 1 mg/kg, by intraperitoneal administration in BDF1 mice against L1210 leukemia cells. It is filed as functional. Conditions: L1210, ip.
For experiment [6], the species on record is Mus musculus. The description is as §2. The format is functional, cell-based.
The target in experiment [7] is T2, Folylpolyglutamate synthase, mitochondrial (Mus musculus). In words: Activity (relative Km) was evaluated in vitro by purified mouse liver folate polyglutamate synthetase (FPGS). The method, boiled down:
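Partially purified mouse liver FPGS incubated with each substrate for 1 h at 37 °C. Full saturation curves were run in duplicate at six concentrations, usually 0.2–3 apparent Km, and products were isolated. Kinetic constants came from Cleland analysis. Km is expressed relative to PteGlu, taken from saturation curves run in the same experiment.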

For experiment [8], the system named is Mus musculus. As to the kind of experiment: (§3) In vivo activity(%ILS) at optimal dose of 4 mg/kg, by intraperitoneal administration in BDF1 mice against L1210 leukemia cells. It is filed as functional. The conditions noted are these: L1210, ip.
For experiment [9], the system named is Mus musculus. In words: In vivo activity (survivors) at optimal dose of 4mg/kg, by intraperitoneal administration in BDF1 mice against L1210 leukemia cells; […] given as 4/21. The format is functional.
Experiment [10] has as its system L1210. Described as §2. Conditions: Mus musculus.
Experiment [11] concerns Mus musculus. In words: In vivo activity (survivors) at optimal dose of 4 mg/kg, by intraperitoneal administration in BDF1 mice against L1210 leukemia cells; […] given as 0/10. It is filed as functional.
For experiment [12], the system named is L1210. The description is as §3. It is filed as functional. Conditions: Mus musculus, L1210, ip.

The structures appear in SMILES notation. Bounds are passed on as bounds.

For orientation: IC50 means the concentration at which inhibition is half-maximal. Read a low IC50 as inhibition by little substance. Broadly, the ILS is the gain in survival time of treated over control animals, in per cent. Read a low ILS as little gain in survival.

Take `Nc1nc(N)c2c(n1)NCC(CCc1ccc(C(=O)NC(CCC(=O)O)C(=O)O)cc1)C2` (stereo not given): the values for the IC50 at Thymidylate synthase and with L1210 [3] were 920 µM and 0.0033 µM, respectively. The same molecule displayed a Survivors with Mus musculus [1] of 5. Moreover, in experiment [2], the Relative Vmax was 1.61. The molecule further yielded a Relative Km in experiment [4] of 0.23. This molecule also had an increase in lifespan (ILS) at 1 mg/kg in the experiment on Mus musculus [5] of 111%.

For the molecule `Nc1nc(N)c2nc(CNc3ccc(C(=O)N[C@@H](CCC(=O)O)C(=O)O)cc3)cnc2n1` [AMINOPTERIN], the Relative Vmax in experiment [2] was 1.5. Inhibition in the experiment with L1210 [3] was half-maximal at 0.0021 µM (IC50). Besides, the Relative Km in [4] was found to be 0.21.

Consider `Nc1nc(O)c2cc(CCc3ccc(C(=O)N[C@@H](CCC(=O)O)C(=O)O)cc3)cnc2n1`, for which, in [2], the Relative Vmax amounted to 0.9. In the experiment listed under Mus musculus [6], this molecule had an IC50 of over 100 µM. This molecule gave a Relative Km in [4] of 0.68.

For the molecule `Nc1nc(O)c2c(n1)NCC(CNc1ccc(C(=O)N[C@@H](CCC(=O)O)C(=O)O)cc1)N2` (stereo not given in full), the Relative Vmax in [2] worked out at 1.31. The molecule further returned a Relative Km in experiment [4] of 0.051.

`Nc1nc2ncc(CCc3ccc(C(=O)N[C@@H](CCC(=O)O)C(=O)O)cc3)cc2c(=O)[nH]1` came in with an IC50 at Thymidylate synthase of 77 µM.

In [7], `Nc1nc(N)c2cc(CCc3ccc(C(=O)NC(CCC(=O)O)C(=O)O)cc3)cnc2n1` (stereo not given) had a Relative Km of 0.86. The IC50 was 92 µM at Thymidylate synthase and 0.017 µM in the experiment on L1210 [3]. Further, in experiment [2], the Relative Vmax stood at 0.35. This molecule gave an ILS at 4 mg/kg in the experiment on Mus musculus [8] of 130%. Moreover, the Survivors in the experiment with Mus musculus [9] is listed as 4.

`Nc1nc(O)c2c(n1)NCC(CCc1ccc(C(=O)NC(CCC(=O)O)C(=O)O)cc1)C2` (stereo not given): the concentration for half-maximal inhibition (IC50) was over 1000 µM against Thymidylate synthase and 0.059 µM in the experiment filed under Mus musculus [6]. For the same molecule, in experiment [2], the Relative Vmax turned out to be 1.24. For the same molecule, the Relative Km in experiment [4] was 0.05.

Turning to `Nc1nc(=O)c2nc(CNc3ccc(C(=O)N[C@@H](CCC(=O)O)C(=O)O)cc3)cnc2[nH]1`, the Relative Vmax in experiment [2] came to 1. In addition, the Km app in experiment [4] was 1 rel.

As to `CN(Cc1cnc2nc(N)nc(N)c2n1)c1ccc(C(=O)N[C@@H](CCC(=O)O)C(=O)O)cc1` [METHOTREXATE], the 50% inhibitory concentration (IC50) in the experiment on L1210 [10] turned out to be 0.01 µM. The Survivors in the experiment with Mus musculus [11] worked out at 0. For the same molecule, in the experiment with L1210 [12], the ILS at 4 mg/kg was determined as 85%.

The values above are taken from ChEMBL document CHEMBL1122902, “Synthesis of the antileukemic agents 5,10-dideazaaminopterin and 5,10-dideaza-5,6,7,8-tetrahydroaminopterin” (J Med Chem, 1985).
